Screening results from PubChem BioAssay.
The list is not random: actives were taken first. Their share in the collection is about 3.4%.
S100A4 MyoIIA – inhibitors of human S100A4 binding to myosin IIA peptide; S100A4/TAMRA-MyoIIA peptide fluorescence polarization; inhibition, % at 10.7 µM; 0.14% of 360,000 active;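 active = mean inhibition of at least 70% across replicates, with every replicate also reaching that level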
Target sequence (P26447 whole entry, looked up): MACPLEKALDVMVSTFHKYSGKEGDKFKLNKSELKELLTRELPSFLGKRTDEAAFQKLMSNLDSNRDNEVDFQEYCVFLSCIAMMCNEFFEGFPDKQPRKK
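Test system – S100A4 monomer (human) · Compound – single-point compound testing · Schedule – 5 min incubation before reading · Probe or stimulus – TAMRA-labelled myosin IIA heavy-chain peptide probe, 5 nM · Benchmarks – neutral control DMSO, positive control TFP · Medium – Calcium-containing HEPES buffer, pH 7.2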
SIRT5 block – blocks human SIRT5 desuccinylation of peptide; 1.1% of 330,000 active; Q9NXA8; Purified SirT5, succinyl-peptide AMC, trypsin-coupled fluorescence; inhibition, % at 15 µM; in the data active = inhibition above about 15%
Ecoli rRNA inh – inhibits bacterial ribosomal RNA function over humanized ribosomes. E. coli WT GFP vs humanized-ribosome RFP mutants, fluorescence, 24 h; stronger effect = lower value; DMSO median 0, no signal -100. GFP signal change (wild-type ribosome), % (test concentration not listed). 1.6% of 350,000 active. AID 720706;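 active = significant combined selectivity score with lowered wild-type GFP, culture density cut under 30%, mutant RFP and density less affected; inactive = any of these conditions unmet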
MLL AF4-AF9 inh – inhibitors of human MLL-AF4/AF9 interaction. P42568. AlphaScreen, biotin-AF4 peptide binding to FLAG-AF9. inhibition, % at 10 µM. 0.47% of 350,000 active. AID 651704;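 active = every replicate reaching a set inhibition limit, whatever the replicate mean, cut at about 25% in these data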;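 note: 0% = plate neutral control median and 100% = total signal loss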
Target sequence (P42568 whole entry, looked up): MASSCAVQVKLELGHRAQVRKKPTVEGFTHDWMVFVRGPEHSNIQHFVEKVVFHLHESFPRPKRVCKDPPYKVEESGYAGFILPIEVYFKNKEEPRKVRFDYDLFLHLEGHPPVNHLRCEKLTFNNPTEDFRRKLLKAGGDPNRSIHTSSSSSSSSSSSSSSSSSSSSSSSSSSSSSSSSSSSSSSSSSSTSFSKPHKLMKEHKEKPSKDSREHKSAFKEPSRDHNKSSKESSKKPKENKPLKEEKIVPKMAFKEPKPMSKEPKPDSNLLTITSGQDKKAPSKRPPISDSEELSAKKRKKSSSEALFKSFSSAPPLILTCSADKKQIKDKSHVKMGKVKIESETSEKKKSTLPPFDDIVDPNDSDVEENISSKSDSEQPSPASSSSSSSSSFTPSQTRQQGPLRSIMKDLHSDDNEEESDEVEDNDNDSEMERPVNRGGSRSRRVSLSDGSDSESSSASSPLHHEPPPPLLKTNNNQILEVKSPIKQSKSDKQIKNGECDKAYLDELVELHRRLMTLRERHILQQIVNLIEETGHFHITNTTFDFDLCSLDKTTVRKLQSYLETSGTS
ERAP1 HTS inh – blocks human ERAP1 aminopeptidase activity. Q9NZ08. recombinant ERAP1, Leu-AMC fluorescence, 60 min. inhibition, % at 10.7 µM. 0.15% of 340,000 active. AID 652197;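 active = mean replicate inhibition of at least 30%, or all replicates individually reaching that 30% level; inactive = mean below 30% and not every replicate reaching it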;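 note: 0% = neutral control wells and 100% = L-leucinethiol positive control wells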
E-sel inducer – E-selectin induction on HUVECs | P16581 | HUVEC E-selectin immunofluorescence imaging; normalized: neutral wells 0, TNF-alpha wells 100 | activation, % at 7.58 µM | 0.37% of 260,000 active | AID 686992;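 active = mean E-selectin-positive cell signal at least 10% of the positive control, reached in at least 60% of replicates, without over 20% cell loss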
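Test system: HUVEC | Signal: Immunofluorescence imaging | Read-out: Percent E-selectin-positive cells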
An asterisk follows results filed as active; nt = not tested or not shown; + = active, no number.

SMILES | S100A4 MyoIIA | SIRT5 block | Ecoli rRNA inh | MLL AF4-AF9 inh | ERAP1 HTS inh | E-sel inducer
O=C(Nc1cc(F)ccc1F)N1CCCCN2[C@@H](CO)[C@H](c3ccc(-c4cccnc4)cc3)[C@@H]2C1 | nt | nt | -24* | nt | nt | 0
Cc1ccccc1C(=O)N(C)c1ccccc1C(=O)NCc1ccccc1 | -1 | 3 | 14 | -3 | 0 | nt
Cc1noc(C)c1S(=O)(=O)Nc1ccc2c(c1)C(=O)N([C@H](C)CO)C[C@H](C)[C@@H](CN(C)Cc1ccc(C(F)(F)F)cc1)O2 | -3 | -5 | -7 | -2 | 2 | 0
CCOC(=O)C1=C(c2ccccc2)N=c2s/c(=C\c3ccc(O)cc3)c(=O)n2C1c1cccs1 (centres undefined) | -1 | 0 | -2 | 16 | -3 | nt
Cc1ccc(S(=O)(=O)NCCCNc2ccc([N+](=O)[O-])cc2)cc1 | 2 | 5 | -36 | 5 | -1 | nt
COc1ccccc1/C=C/C(=O)OCC(=O)Nc1ccccc1Sc1ccccc1 | 1 | 18* | 2 | 2 | -2 | 0
Cc1ccc(S(=O)(=O)N[C@@H]2CC[C@H](CC(=O)NCc3ccncn3)O[C@@H]2CO)cc1 | 3 | -2 | 2 | 0 | 1 | 1
COc1ccccc1NC(=O)Nc1ccc2c(c1)C(=O)N(C)C[C@H](OC)[C@H](C)CN[C@@H](C)CO2 | -3 | 22* | 0 | 0 | 2 | 0
O=S1(=O)CC(N2CCC(c3ccccc3)CC2)CN1Cc1ccccc1 (centres undefined) | -11 | 37* | -3 | -1 | 6 | 0
COCC#Cc1ccc([C@@H]2[C@@H](CO)N3C(=O)CN(C(=O)c4cccnc4)C[C@H]23)cc1 | 4 | 1 | 6 | 4 | -1 | 0
C[C@@H]1CN([C@@H](C)CO)C(=O)c2cc(NC(=O)Nc3cccc4ccccc34)ccc2O[C@@H](C)CCCCO[C@@H]1CN(C)Cc1ccc(C(F)(F)F)cc1 | nt | nt | -6 | nt | nt | 1
Cn1c(/C(C#N)=C/c2cccc(O)c2)nc2ccccc21 | 5 | 1 | -24* | 4 | 2 | 9
COc1ccc(S(=O)(=O)N(C)C[C@@H]2OCCCC[C@@H](C)Oc3ccc(NC(=O)Nc4ccc(C(F)(F)F)cc4)cc3C(=O)N([C@H](C)CO)C[C@@H]2C)cc1 | 99* | 7 | 6 | -11 | -8 | 0
CCCCCCNC(=O)O[C@H]1Cn2c(=O)ccc(=O)n2[C@@H]2CN(S(=O)(=O)c3ccc(C)cc3)C[C@]12O | -7 | 0 | -26* | -1 | nt | 0
C[C@@H]1CN([C@@H](C)CO)C(=O)c2cc(NC(=O)Cc3ccccc3)ccc2O[C@@H](C)CCCCO[C@@H]1CN(C)S(=O)(=O)c1ccccc1 | -1 | 12 | -2 | 2 | -2 | nt
Cc1noc(C)c1S(=O)(=O)N(C)C[C@H]1OCCCC[C@@H](C)Oc2ccc(NC(=O)Nc3ccccc3)cc2C(=O)N([C@@H](C)CO)C[C@H]1C | -34 | 3 | 1 | 5 | 3 | 0
CC1=C(C(=O)N(C)C)CC(CC(=O)NCc2cccc3ccccc23)C(=O)N1CCC1=CCCCC1 (centres undefined) | 15 | 1 | -27* | -1 | -4 | nt
O=C(Nc1cc(F)ccc1F)N1CCCCN2[C@H](C1)[C@H](c1ccc(-c3ccccc3)cc1)[C@@H]2CO | 13 | 3 | -5 | -4 | -1 | 0
Cc1nc([N+](=O)[O-])c(Br)n1CC(=O)c1cccc([N+](=O)[O-])c1 | -1 | 4 | -39* | -1 | 4 | nt
COc1cc(NC(=O)[C@H]2O[C@@H](n3cnc4c(N)ncnc43)[C@H](O)[C@@H]2O)cc(OC)c1OC | -1 | -6 | -2 | 1 | 3 | 1
COc1ccc(C#Cc2ccc([C@@H]3[C@@H](CO)N4C(=O)CN(C(=O)c5ccccc5)C[C@@H]34)cc2)cc1 | -2 | 4 | 5 | -13 | -2 | 0
CCS(=O)(=O)Nc1ccc2c(c1)C(=O)N(C)C[C@H](OC)[C@@H](C)CN(C(=O)C1CCC1)[C@H](C)CO2 | 4 | 4 | 2 | -1 | -2 | 0
C[C@@H]1CN([C@@H](C)CO)S(=O)(=O)c2ccc(C#CC3(O)CCCC3)cc2O[C@@H]1CN(C)C(=O)c1cccnc1 | -9 | -6 | 4 | -3 | -4 | nt
Cc1ccc(C(=O)n2nc(-n3cccc3)c3c(C)cc(C)nc32)cc1 | -6 | 26* | 18 | -1 | 1 | nt
Cc1cccc(N2CC(C(=O)Nc3cccc(S(=O)(=O)N4CCCCC4)c3)CC2=O)c1C (centres undefined) | -1 | 2 | -25* | 1 | -6 | nt
SMILES | S100A4 MyoIIA | SIRT5 block | Ecoli rRNA inh | MLL AF4-AF9 inh | ERAP1 HTS inh | E-sel inducer
N#CCCN(CCC#N)C(=O)C1c2ccccc2Oc2ccccc21 | 131* | -1 | 69 | -2 | 6 | 0
COCCNc1nc2ccccc2n2cnnc12 | 2 | 17* | 7 | 0 | -4 | nt
Cc1cc(C)c(S(=O)(=O)NCCn2c(C)cc3ccccc32)c(C)c1 | 25 | -4 | -6 | 2 | -1 | 101*
C[C@H]1CN([C@@H](C)CO)C(=O)c2cc(-c3cncnc3)cnc2O[C@H]1CN(C)C(=O)Cc1ccccn1 | 1 | 0 | 1 | -2 | 0 | 0
CCc1ccc2nc(N(CCCN(C)C)C(=O)c3ccc(S(=O)(=O)N4CCc5ccccc5C4)cc3)sc2c1 | 2 | 1 | -25* | 1 | 0 | -1
Cc1noc(C)c1S(=O)(=O)Nc1ccc2c(c1)CC(=O)N([C@@H](C)CO)C[C@H](C)[C@H](CN(C)Cc1ccc(-c3ccccc3)cc1)O2 | 4 | -1 | 0 | 5 | 3 | 2
CO[C@@H]1CN(C)C(=O)c2cc(NS(C)(=O)=O)ccc2OC[C@H](C)N(C(=O)CC2CC2)C[C@@H]1C | 0 | 2 | 2 | -2 | 1 | 0
COc1cccc2c1C(=O)c1c(O)c3c(c(O)c1C2=O)CC(O)(C(C)=O)CC3OC1CC(N(C)C)C(O)C(C)O1 (centres undefined) | + | -1 | 20 | 14 | 6 | nt
CCC(=O)N(CCC(c1ccco1)C(C)C)Cc1ccccc1 (centres undefined) | 3 | -1 | -39* | 0 | 7 | 0
Cc1ccc(-c2ccc3c(c2)O[C@@H](CN(C)C(=O)CN(C)C)[C@H](C)CN([C@@H](C)CO)S3(=O)=O)cc1 | -13 | 6 | -1 | 1 | -1 | 2
Cc1ccnc(NC(=O)c2cccc(NC(=O)Cc3ccccc3)c2)c1 | -6 | 6 | -32* | 0 | 0 | nt
CC(C)(O)C(=O)NNC(=S)Nc1cccc(C(F)(F)F)c1 | -2 | 1 | 9 | -2 | -2 | 0
NNC(=S)NC1CC2CC1C1C=CCC21 (centres undefined) | 1 | -5 | -21* | nt | 1 | 0
